From paper PMC2784041 (Environmental Microbiology, 2009)
Read-outs that look alike come from different tables or passages of the source.

Legend:
Test in all cases: spectrophotometric ring-cleavage assay, non-linear Michaelis-Menten fit
EXDO-Dbt_s207 = format: biochemical; conditions: read-out: Km (μM) ^b, partially purified enzyme
EXDO-D_s45 = format: biochemical, uncultured bacterium; conditions: read-out: Km (μM) ^b; 50 mM K/Na-phosphate pH 8.0, air-saturated; partially purified enzyme
Outline: (§1)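 Enzyme came from E. coli EPI300-T1R fosmid clones grown at 37°C in LB with 0.01% L-arabinose and 25 μg ml−1 chloramphenicol, harvested in late exponential phase. Extracts were partially purified by anion exchange chromatography. Ring-cleavage product was followed spectrophotometrically in 50 mM air-saturated K/Na-phosphate pH 8.0 (catechol ε375, 3-methylcatechol ε388, 2,3-dihydroxybiphenyl ε434). Km was obtained from initial velocities over 1–100 μM substrate by non-linear Michaelis–Menten regression.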

EXDO-K2_s3 = format: biochemical; conditions: read-out: Km (μM) ^b; 50 mM K/Na-phosphate pH 8.0, air-saturated; partially purified enzyme
Outline: as §1

EXDO-K2_s129 = format: biochemical; conditions: read-out: Km (μM) ^b; 50 mM K/Na-phosphate pH 8.0, air-saturated; partially purified enzyme
Outline: as §1

EXDO-K2_s7 = format: biochemical; conditions: read-out: Km (μM) ^b; 50 mM K/Na-phosphate pH 8.0, air-saturated; partially purified enzyme
Outline: as §1

EXDO-K2_s162 = format: biochemical; conditions: read-out: Km (μM) ^b; 50 mM K/Na-phosphate pH 8.0, air-saturated; partially purified enzyme
Outline: as §1

EXDO-D_s4 = format: biochemical, uncultured bacterium; conditions: read-out: Km (μM) ^b; 50 mM K/Na-phosphate pH 8.0, air-saturated; partially purified enzyme
Outline: as §1

EXDO-D_s151 = format: biochemical, uncultured bacterium; conditions: read-out: Km (μM) ^b; 50 mM K/Na-phosphate pH 8.0, air-saturated; partially purified enzyme
Outline: as §1

[1] = 50 mM K/Na-phosphate pH 8.0, air-saturated

SMILES	Km (EXDO-Dbt_s207; 50 mM acetic acid/NaOH pH 5.5, air-saturated)	Km (EXDO-Dbt_s207; [1])	Km (EXDO-D_s45)	Km (EXDO-K2_s3)	Km (EXDO-K2_s129)	Km (EXDO-K2_s7)	Km (EXDO-K2_s162)	Km (EXDO-D_s4)	Km (EXDO-D_s151)
Oc1ccc2ccccc2c1O [1,2-dihydroxynaphthalene]	11.6 ± 1.4 µM								
Oc1cccc(-c2ccccc2)c1O [2,3-dihydroxybiphenyl]		4.2 ± 0.7 µM	0.61 ± 0.08 µM	2.1 ± 0.2 µM	2.1 ± 0.2 µM	0.84 ± 0.08 µM	1 ± 0.1 µM	3.7 ± 0.6 µM	
Cc1cccc(O)c1O [3-methylcatechol]		13.6 ± 1.9 µM	0.27 ± 0.1 µM	4.5 ± 0.6 µM	9.3 ± 1.1 µM	4.6 ± 0.4 µM	4.3 ± 0.7 µM	1.8 ± 0.3 µM	3.5 ± 1.5 µM
Oc1ccccc1O [catechol]		35 ± 5 µM	0.27 ± 0.03 µM					1.4 ± 0.2 µM	1.1 ± 0.2 µM
